Calls of active or inactive are those of the source. The calls are words filed in the database; no cut-off is given here.
Assays:
[1] = Half life in CD1 mouse at 1 mg/kg, iv measured after 0.03 to 24 hrs by UHPLC-TOF method; format: ADME, organism-based; settings: in vivo, time 0.03-24 hrs
Human orthopneumovirus [2] = test: Antiviral activity against Respiratory syncytial virus A Memphis 37b infected in human assessed as reduction in mean AUC of viral load at 200 mg administered twice daily administered for 5 days by RT-qPCR analysis; format: functional; set-up: scale not given: the % may be the effect or the level left; settings: time 5 day
Outline: (§1)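 Healthy adult volunteers aged 18–45 with low serum pre-existing RSV-specific antibodies were challenged on day zero with about 4 log10 PFU of RSV-A Memphis 37b. Subjects were randomized into 3 equal groups: 200 mg, 350 mg or placebo twice daily for 5 days, begun after infection was confirmed. Viral load in nasal wash was measured by RT-qPCR or by cell-based infectivity assay, and AUC was compared with placebo.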

[3] = Half life in Sprague-Dawley rat at 50 mg/kg, po measured after 0.02 to 24 hrs by UHPLC-TOF method; settings: in vivo
Human orthopneumovirus [4] = test: Antiviral activity against Respiratory syncytial virus A Memphis 37b infected in human assessed as reduction in nasal mucus weight at 200 to 350 mg administered twice daily administered for 5 days; format: functional, organism-based; settings: dose 200-350 mg, time 5.0 day
Outline: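 Healthy adult volunteers aged 18–45, with low pre-existing RSV antibody levels, were challenged on day 0 with about 4 log10 PFU RSV-A Memphis 37b. After infection was confirmed, they were randomised to 200 mg, 350 mg or placebo twice daily for 5 days. Post hoc analysis compared mean daily nasal mucus weight with placebo.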

[5] = Protein binding in rat plasma assessed as unbound fraction at 5 uM by LC-MS/MS analysis based equilibrium dialysis method; format: ADME, cell-free
[6] = Apparent permeability across apical to basolateral side in MDCK-MDR1 cells at 10 uM measured at 60 mins by LC-MS/MS analysis; format: ADME, cell-based, Canis lupus familiaris; settings: dog, MDCK-MDR1
[7] = Cytotoxicity against human Hep2 cells; format: cell-based; settings: HEp-2 cells
Outline: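 Hep2 cells were cultured in parallel with the plaque assays at compound concentrations of 0.01 nM to 100 μM. Viability was read by MTT, CellTox green or CellTiter-Glo.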

[8] = Half life in human liver microsomes preincubated followed by NADPH addition and measured up to 45 mins by LC-MS/MS analysis; format: ADME, Microsome
[9] = Cmax in Sprague-Dawley rat at 5 mg/kg, po administered via gavage measured after 0.02 to 24 hrs by tandem liquid chromatography/mass spectrometry; format: ADME, organism-based; set-up: route oral, dose 5 mg/kg, time upper 24 hrs, time lower 0.02 hrs; settings: in vivo
Outline: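 Male Sprague–Dawley rats weighing 200–250 g, 3 per route, were used. The i.v. bolus was 1 mg/kg at 1 mg/mL in 40:60 dimethylacetamide/saline. Oral gavage doses were 5 or 10 mg/kg at 5 mg/mL in 1% methyl cellulose with 0.1% Tween 80. Heparinized blood was taken at 0.02–24 h (ten time points). Plasma was analyzed by LC-MS/MS after acetonitrile precipitation.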

[10] = Half life in Beagle dog hepatocytes at 3 uM assessed per million cells measured up to 60 mins by LC-MS/MS analysis; format: ADME, cell-based, Canis lupus familiaris, Hepatocyte
Rattus norvegicus = organism: Rattus norvegicus; test: Toxicity in rat by micronucleus test; format: functional, organism-based
[11] = Antiviral activity against Respiratory syncytial virus B by Plaque reduction assay; format: functional
Outline: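 RSV A and B laboratory strains and low-passage clinical isolates were used to infect Vero or HepG2 cultures for 48 h with compound at 0.01 nM to 100 μM. Plaques were then detected by immunostaining.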

Human orthopneumovirus [12] = test: Antiviral activity against Respiratory syncytial virus A Memphis 37b infected in human assessed as reduction in AUC of total symptom score at 200 to 350 mg administered twice daily administered for 5 days; format: functional, organism-based; settings: dose 200-350 mg, time 5.0 day
Outline: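 Phase 2a challenge study in healthy adults aged 18–45 with low serum RSV-specific antibodies, inoculated on day 0 with about 4 log10 PFU RSV-A Memphis 37b. After infection was confirmed, subjects were randomised to three equal groups: drug at 200 or 350 mg, or placebo, twice daily for 5 days. Read-out was AUC of total symptom score versus placebo.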

[13] = Induction of toxicity in human at 175 to 350 mg; settings: dose 175-350 mg
[14] = Oral bioavailability in Sprague-Dawley rat at 50 mg/kg administered via gavage measured after 0.02 to 24 hrs by tandem liquid chromatography/mass spectrometry; format: ADME, organism-based; settings: in vivo, time 0.02-24 hrs
[15] = system: Respiratory syncytial virus; test: Antiviral activity against Respiratory syncytial virus infected in human airway epithelial cells assessed as reduction in RSV titer at 10 nM preincubated for 2 hrs followed by viral infection and measured after 7 day post infection by luminescence assay relative to control; format: functional, HAE
Outline: (§2)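 Primary HAE cells were differentiated for 61 days on type IV collagen-coated trans-well inserts (n = 3 cultures). Compound at 10 nM was given basolaterally for 2 h before apical inoculation with 4 × 10⁵ pfu of luciferase-expressing recombinant RSV. Apical virus titer was read by luminescence on days 7 and 8 post-infection and compared with untreated controls. Data are mean SD.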

[16] = system: Respiratory syncytial virus; test: Antiviral activity against Respiratory syncytial virus Memphis 37b infected in human HEp2 cells by plaque assay; format: functional, organism-based; settings: HEp-2
[17] = Apparent permeability across basolateral side to apical side in MDCK-MDR1 cells at 10 uM measured at 60 mins by LC-MS/MS analysis; format: ADME, cell-based, Canis lupus familiaris; settings: dog
Salmonella typhimurium = test: Genotoxicity in Salmonella typhimurium by Ames test; format: functional, organism-based; settings: Salmonella enterica subsp. enterica serovar Typhimurium
[18] = Clearance in Sprague-Dawley rat at 50 mg/kg, po measured after 0.25 to 24 hrs by UHPLC-TOF method; format: ADME, organism-based; settings: in vivo, time 0.25-24 hrs
Human orthopneumovirus [19] = test: Antiviral activity against Respiratory syncytial virus A Memphis 37b infected in human assessed as reduction in mean AUC of viral load at 350 mg administered twice daily administered for 5 days by RT-qPCR analysis; format: functional; set-up: scale not given: the % may be the effect or the level left; settings: time 5 day; outline: as §1
[20] = Half life in Sprague-Dawley rat liver microsomes preincubated followed by NADPH addition and measured up to 45 mins by LC-MS/MS analysis; format: ADME, Microsome
[21] = Cytotoxicity against African green monkey Vero cells by MTT assay; format: cell-based; settings: chlorocebus sabaeus
Outline: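 Viability was assessed by MTT after culture with compound at 0.01 nM to 100 μM, run in parallel with plaque reduction assays. Values are the average of at least two testing occasions.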

[22] = Oral bioavailability in Beagle dog at 3 mg/kg measured after 0.03 to 24 hrs by UHPLC-TOF method; format: ADME, organism-based, Canis lupus familiaris; settings: Beagle, in vivo, time 0.03-24 hrs
Outline: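 Dogs examined by a veterinary surgeon before each session, fed 2 h post-dose, water ad libitum, dosed as amorphous-solid suspension. Serial blood into heparinized tubes, centrifuged at 4 °C for 10 min at 3000g; plasma snap-frozen at −20 °C. IV sampling 2 min–24 h, oral 15 min–24 h. Plasma analysed by UHPLC-quadrupole-TOF MS.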

[23] = system: Respiratory syncytial virus; test: Antiviral activity against Respiratory syncytial virus infected in human airway epithelial cells assessed as reduction in RSV titer at 10 nM preincubated for 2 hrs followed by viral infection and measured after 8 day post infection by luminescence assay relative to control; format: functional, HAE; outline: as §2
[24] = Protein binding in human plasma assessed as unbound fraction at 5 uM by LC-MS/MS analysis based equilibrium dialysis method; format: ADME, cell-free
[25] = Half life in human hepatocytes at 3 uM measured up to 60 mins by LC-MS/MS analysis; format: ADME, cell-based, Hepatocyte

NCc1ccc2c(c1)nc(CN1C(=O)C3(CC3)c3ccc(F)cc31)n2CCCC(F)(F)F [SISUNATOVIR]
half-life [1]: 4.2 h | Activity (Human orthopneumovirus [2]): 55.25% | half-life [3]: 5.9 h | Activity (Human orthopneumovirus [4]): Active | fraction unbound at 5 µM [5]: 0.52 | Papp A→B at 1 h, 10 µM [6]: 0.5 ×10⁻⁶ cm/s | CC50 [7]: > 20000 nM | half-life [8]: 0.533 h | Cmax [9]: 74.2 ng/mL | half-life at 3 µM [10]: 9.67 h | Activity (Rattus norvegicus): Not toxic | IC50 [11]: 1 nM | Activity (Human orthopneumovirus [12]): Active | Activity [13]: Non-Toxic | bioavailability [14]: 132% | log(activity) [15]: 2.3 | EC50 [16]: 1.18 nM | Papp B→A at 1 h, 10 µM [17]: 73 ×10⁻⁶ cm/s | Activity (Salmonella typhimurium): Not toxic | CL/F [18]: 164 mL/min/kg | Activity (Human orthopneumovirus [19]): 63.05% | half-life [20]: 1.33 h | CC50 [21]: > 4000 nM | bioavailability [22]: 44.2% | log(activity) [23]: 2.35 | fraction unbound at 5 µM [24]: 0.67 | half-life at 3 µM [25]: 3.52 h

From ChEMBL document CHEMBL4825662 (J Med Chem, 2021)
